Laboratory results: ChEMBL document CHEMBL1143124, “Synthesis and structure-activity relationships of 16-ene-22-thia-1alpha,25-dihydroxy-26,27-dimethyl-19-norvitamin D3 analogs having side chains of different sizes” (Bioorg Med Chem, 2008)

Columns and labels:
[1] = target: T1, Vitamin D3 receptor (Rattus norvegicus) (UniProt P13053); assay: Displacement of [3H]1-alpha,25-(OH)2D3 from rat recombinant VDR ligand-binding domain relative to 1-alpha,25-(OH)2D3
T1 sequence (whole entry): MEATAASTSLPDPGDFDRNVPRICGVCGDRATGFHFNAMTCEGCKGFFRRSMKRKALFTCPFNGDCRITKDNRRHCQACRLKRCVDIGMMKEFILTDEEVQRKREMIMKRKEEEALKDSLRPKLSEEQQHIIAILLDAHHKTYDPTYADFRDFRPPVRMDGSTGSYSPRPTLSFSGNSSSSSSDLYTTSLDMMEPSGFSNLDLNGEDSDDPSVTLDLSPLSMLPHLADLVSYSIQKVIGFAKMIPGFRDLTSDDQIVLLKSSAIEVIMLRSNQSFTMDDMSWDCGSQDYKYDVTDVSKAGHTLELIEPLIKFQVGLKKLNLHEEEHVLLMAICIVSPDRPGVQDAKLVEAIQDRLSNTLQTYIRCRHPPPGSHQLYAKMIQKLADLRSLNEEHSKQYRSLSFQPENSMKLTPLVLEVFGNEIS
How it was run: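 His-tagged rat VDR LBD (aa 115–423) was expressed in E. coli and the sonicated lysate diluted ~1000-fold in 50 mM Tris pH 7.5 (100 mM KCl, 5 mM DTT, 0.5% CHAPS, 100 µg/ml BSA). It was incubated with [3H]-1α,25-(OH)2D3 (~5000 dpm) at 4 °C for 18 h. Free ligand was removed with dextran-coated charcoal (30 min, 4 °C) and centrifugation, and the supernatant counted. At least two runs, in duplicate.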

Osteoclast = assay: Increase in osteoclast formation in mouse primary osteoclast cocultured cells; assay type: functional, cell-based
How it was run: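 Tibial marrow cells (1.5×10^5/well) from 5–8-wk male ddY mice were cocultured with primary calvarial cells (3×10^3/well) from newborn ddY mice. Culture was 7 days in α-MEM with 10% FBS and compound at 10^-8 to 10^-12 M, with medium renewed on day 3. Cells were formaldehyde-fixed and TRAP-stained, and TRAP-positive cells with ≥3 nuclei counted microscopically as osteoclasts.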

[2] = target: Vitamin D3 receptor (Homo sapiens) (UniProt P11473); assay: Activity at human VDR assessed as transcriptional activation in COS cells after 24 hrs by luciferase reporter gene assay relative to 1-alpha,25-(OH)2D3

| SMILES | Activity [1] [%] | Activity [2] [%] | Activity (Osteoclast) |
| --- | --- | --- | --- |
| CCC(O)(CC)CS[C@@H](C)C1=CCC2/C(=C/C=C3C[C@@H](O)C[C@H](O)C3)CCC[C@]12C (stereo not given in full) | 60 | 104 | Dose-dependent effect |
| CCC(O)(CC)CCCCS[C@@H](C)C1=CCC2/C(=C/C=C3C[C@@H](O)C[C@H](O)C3)CCC[C@]12C (stereo not given in full) |  | 1 |  |
| CCC(O)(CC)CCS[C@@H](C)C1=CCC2/C(=C/C=C3C[C@@H](O)C[C@H](O)C3)CCC[C@]12C (stereo not given in full) | 100 | 2000 | Dose-dependent effect |
| CCC(O)(CC)CCCS[C@@H](C)C1=CCC2/C(=C/C=C3C[C@@H](O)C[C@H](O)C3)CCC[C@]12C (stereo not given in full) | 100 | 2000 | Dose-dependent effect |

Continued, in another order:

| Activity [1] [%] | Activity [2] [%] | SMILES | Activity (Osteoclast) |
| --- | --- | --- | --- |
| 6 | 9 | CCC(O)(CC)CS[C@H](C)C1=CCC2/C(=C/C=C3C[C@@H](O)C[C@H](O)C3)CCC[C@]12C (stereo not given in full) | Dose-dependent effect |
| 4 | 27 | CCC(O)(CC)CCS[C@H](C)C1=CCC2/C(=C/C=C3C[C@@H](O)C[C@H](O)C3)CCC[C@]12C (stereo not given in full) | Dose-dependent effect |
| 8 | 20 | CCC(O)(CC)CCCS[C@H](C)C1=CCC2/C(=C/C=C3C[C@@H](O)C[C@H](O)C3)CCC[C@]12C (stereo not given in full) | Dose-dependent effect |
|  | 2 | CCC(O)(CC)CCCCCS[C@@H](C)C1=CCC2/C(=C/C=C3C[C@@H](O)C[C@H](O)C3)CCC[C@]12C (stereo not given in full) |  |
